Bioassay records as filed in PubChem BioAssay.
NTR1 agonist: activates human neurotensin receptor 1. NTR1-U2OS beta-arrestin-GFP spot imaging, agonist mode. activation, % at 20 µM. AID 493036. actives 0.17% (n = 330,000);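 active means activation at or above 40% of the spot to cytoplasm intensity ratio, with at least 20 cells analyzed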;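 further: 0% = DMSO without peptide and 100% = 100 nM NTR1 peptide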
Target sequence (P30989 whole entry, looked up): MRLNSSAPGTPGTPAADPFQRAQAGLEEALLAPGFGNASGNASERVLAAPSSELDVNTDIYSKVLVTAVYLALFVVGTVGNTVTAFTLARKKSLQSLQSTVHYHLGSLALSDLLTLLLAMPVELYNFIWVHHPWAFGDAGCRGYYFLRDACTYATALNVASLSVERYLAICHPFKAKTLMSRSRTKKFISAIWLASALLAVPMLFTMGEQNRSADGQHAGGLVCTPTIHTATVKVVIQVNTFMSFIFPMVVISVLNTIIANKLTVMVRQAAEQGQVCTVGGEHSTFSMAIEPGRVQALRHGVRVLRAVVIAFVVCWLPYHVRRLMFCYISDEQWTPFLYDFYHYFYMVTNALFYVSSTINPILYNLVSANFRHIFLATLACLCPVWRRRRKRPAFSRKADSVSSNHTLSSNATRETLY
Vif inh: blocks HIV Vif function; HEK293T cells, Vif self-association by quenched fluorescence, imaging, 24 h; inhibition, % at 7.49 µM; actives 0.35% (n = 340,000); AID 602346; in the data active means inhibition above about 50%, passing the limit was not always enough
V-ATPase pHluor: regulators of yeast V-ATPase proton transport. S. cerevisiae, pHLuorin cytosolic pH fluorescence. response, % at 10 µM. actives 0.37% (n = 350,000). AID 504577; in the data active means response mostly above about 7.3%, no sharp cut-off; inactive means mostly below about 5.4%; further: actives read high
SR-BI DiI-HDL act: SR-BI HDL lipid transfer activation. actives 0.096% (n = 320,000). activation, % at 12.5 µM. CHO ldlA[mSR-BI] cells, DiI-HDL uptake fluorescence, 3 h; 100 = double the neutral-control signal;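 active means mean replicate activation of at least 60% and every replicate at or above 60%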;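 further: 0% = median plate neutral-control signal and 100% = twice that signal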
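System: CHO ldlA[mSR-BI] cells / Medium: HEPES-buffered (25 mM, pH 7.4) F12 plus 0.5% BSA / Probe or stimulus: labelled HDL, 10 µg/mL / Doses: single compound concentration, delivered by pin transfer / Schedule: 3 h, 37 °C / Measured by: DiI fluorescence, bottom read / Measure: cell-associated DiI fluorescence as measure of HDL uptake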
SR-BI HDL uptake: mouse SR-BI HDL lipid transfer inhibition. Q61009. ldlA[mSR-BI] CHO cells, DiI-HDL uptake fluorescence, 3 h. inhibition, % at 12.5 µM. actives 0.96% (n = 320,000). AID 488896;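 active means mean replicate inhibition of at least 70% and a set share of replicates each scoring 70 or more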;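 further: 0% = median of neutral control wells and 100% = median of positive control wells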
CaV13 FRET inh: Primary screen for inhibitors of IQ motif and Ca2+-dependent inactivation inhibitor domain binding in CACNA1D, Förster resonance energy transfer in living cells, … | HEK cells, CFP/YFP FRET ICDI-IQ, plate reader, 10 min; percent FRET-ratio fall versus neutral wells | actives 0.098% (n = 340,000) | inhibition, % at 12.3 µM;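 active means mean replicate inhibition of at least 30% and at least 1% of replicates passing that level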;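 further: 0% = median of the neutral control wells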
* = called active by the depositor; ? = inconclusive; nt = not tested or not shown. Only some compounds are listed: those with a hit (about 1.7% of all), similar ones and a draw of the others.

SMILES	NTR1 agonist	Vif inh	V-ATPase pHluor	SR-BI DiI-HDL act	SR-BI HDL uptake	CaV13 FRET inh
CCC(C)C(=O)Nn1c(C2CC2)nc2cc(OC)c(OC)cc2c1=O (stereo not given)	-1	125*	-3	2	-2	-4
C/C(=N/Nc1nc(-c2ccc(Cl)cc2)cs1)c1cccs1	-4	-7	4	-79	79*	-4
CC(=O)c1cccc(NC(=O)C(C)OC(=O)CCc2nc3ccccc3c(=O)[nH]2)c1 (stereo not given)	0	5	6	-17	17	-6
COc1ccc(N2CCN(C(=O)COC(=O)CCS(=O)(=O)c3ccc(C)cc3)CC2)cc1	2	-13	15*	9	-9	-6
O=C(CN(Cc1ccc(Cl)cc1)C(=O)c1csnn1)NCc1ccccc1	-1	14	-2	18	-18	-2
O=c1ccc2cc3c(-c4ccccc4)coc3cc2o1	4	5	-1	-14	14	-16
CCCC(=O)N1CCCC1(C)C(=O)Nc1ccc2cn[nH]c2c1 (stereo not given)	nt	-2	nt	nt	nt	-6
N#CCCN(Cc1ccccc1)C(=O)c1nccnc1C(=O)O	-1	-4	3	2	-2	-4
O=C1c2ccccc2-c2c1cccc2C(=O)N1CCCCCC1	-1	1	15*	-7	7	-3
COC(=O)[C@]12C[C@H](CC(=O)NCc3cccs3)C(=O)N(Cc3ccc4c(c3)OCO4)C1=C[C@H](C(C)(C)C)O[C@@H]2C	nt	nt	nt	nt	nt	-9
CCCn1c(N2CCC(Cc3ccccc3)CC2)nc2c1c(=O)[nH]c(=O)n2C	13	-7	-1	-6	6	nt
O=C(Cc1csc(-c2ccccc2)n1)NCc1ccccc1F	-1	nt	nt	nt	nt	38*
COc1cc2c(cc1OC)C(=Cc1ccc(N(C)C)cc1)C=C2	nt	-2	-5	-76	76*	-5
COc1cccc(-c2sc3ccc(OC)cc3c2-c2ccc(OCCN3CCOCC3)cc2)c1	4	4	3	-31	31	-5
COc1ccc(-c2sc3ccc(OC)cc3c2-c2ccc(OC)nc2)cc1	8	-8	0	-75	75*	-9
O=c1c(/C=N/N2CCOCC2)c(C(F)(F)F)[nH]n1-c1ccccc1	2	-9	3	13	-13	8
CCSc1ccccc1C(=O)Nc1ccc([N+](=O)[O-])cc1OC	1	nt	1	-84	84*	-4
CC(C)=CCc1c(O)cc2oc3c(CC=C(C)C)c(O)c(O)c(CC=C(C)C)c3c(=O)c2c1O	4	-61	-3	-105	105*	nt
OC(CN1CCCCC1)Cn1c2ccccc2c2ccccc21 (stereo not given)	0	nt	1	-6	6	-18
O=C(Nc1ccc(N2CCOCC2)cc1)c1cccc(S(=O)(=O)N2CCCCC2)c1	-1	nt	-2	-80	80*	nt
CCn1c(CC(=O)Nc2ccccc2)nnc1SCC(=O)Nc1nnc(C)s1	-2	68*	2	-3	3	-2
CCOC(=O)N[C@H](C(=O)N1CCC[C@H]1C(=O)NC1CCCC1)C1CCCCC1	nt	nt	nt	nt	nt	-2
Cc1ccc(NC(=S)Nc2cccc3cnccc23)cc1C	0	-9	0	-75	75*	1
COc1ccccc1Nc1nc(-c2ccccc2O)nc2ccccc12	3	11	-1	-48	48	-5
CCC(C)c1ccccc1N1CC(C(=O)Nc2cc(S(=O)(=O)N3CCOCC3)ccc2OC)CC1=O (stereo not given)	-1	-5	6	-9	9	-2
SMILES	NTR1 agonist	Vif inh	V-ATPase pHluor	SR-BI DiI-HDL act	SR-BI HDL uptake	CaV13 FRET inh
Cc1nn(-c2ccccc2)c2sc(C(=O)NC3CCCCC3)cc12	6	16	5	-50	50	-7
CC(=O)N1CCOc2ccc(S(=O)(=O)N3CCC(C(=O)NCc4ccc(Cl)cc4)CC3)cc21	nt	-3	nt	nt	nt	-12
O=C(c1ccc2c(c1)CCN2S(=O)(=O)c1ccccc1)N1CCN(c2ccc(F)cc2)CC1	4	2	14*	8	-8	-7
O=c1c2ccccc2nc(COc2ccccc2)n1/N=C/c1cc([N+](=O)[O-])ccc1O	8	-10	-2	-130	130*	-2
O=C(CCNS(=O)(=O)c1cccs1)NCc1ccccc1	0	-1	nt	-1	1	-8
CCCNC(=O)N(C)C[C@H]1Oc2ncc(C#CCc3ccccc3)cc2C(=O)N([C@H](C)CO)C[C@H]1C	nt	1	1	nt	nt	-4
Cc1n[nH]c(C)c1CCC(=O)N/N=C/c1c(C)[nH]c2ccccc12	2	-2	-3	2	-2	-18
CN(C)c1ccc(C2CC(=O)OC3=C2C(=O)CC(C)(C)C3)cc1 (stereo not given)	-2	4	-4	68*	-68	4
COc1cc(OC)cc(C(=O)N[C@H](C(=O)Nc2ccc3c(c2)OCO3)C(C)C)c1	2	91*	2	-3	3	-2
Cc1nc(N2CCC(C)CC2)c2c(C)c(C(=O)Nc3ccc4c(c3)OCCO4)sc2n1	0	0	1	-69	69	-5
CCCCCn1c(=O)c(-c2nc3ccccc3[nH]2)c(O)c2ccccc21	2	2	-1	-95	95*	-6
COc1cc(OC)cc(-c2sc3ccc(OC)cc3c2-c2ccc(OCCN3CCOCC3)cc2)c1	10	61*	4	-18	18	nt
O=C1ON=C(c2ccccc2)/C1=C/c1ccc(O)cc1	34	-5	-3	-12	12	-4
NC(=S)NN=C1c2cc(Cl)ccc2-c2c1cc(Cl)cc2[N+](=O)[O-]	nt	-29	1	-105	105*	nt
COC(=O)Cn1c(C)nc2ccccc21	-1	-4	-2	5	-5	-8
C[C@@H](NC(=O)c1[nH]cnc1C(=O)Nc1ccccc1)c1ccccc1	27	-5	-4	-12	12	-4
CSc1nc2cc(S(=O)(=O)N3CCCCC3)ccc2s1	4	?	0	0	0	-18
COc1cc(-c2[nH]ncc2CN2CCN(c3cccc(C)n3)CC2)cc(OC)c1OC	3	-3	-1	nt	nt	-4
CC(=O)c1c(C)[nH]c(C(=O)OCc2csc(CC(=O)Nc3ccccc3C)n2)c1C	-2	-17	5	-73	73*	-3
COc1ccc(N2CCN(C(=O)CNC(=O)c3cn(-c4ccccc4OC)c(=O)c4ccccc34)CC2)cc1	0	-2	2	-74	74*	2
CC(C)C[C@@H](CN1CCCC1CN1C(=S)NC[C@@H]1Cc1ccc(O)cc1)N1C[C@H](Cc2ccc(O)cc2)N(CCc2ccccc2)C1=S (stereo not given in full)	nt	-21	0	177*	-177	-8
